Results on three compounds are retold here after article PMC6423489 (Heliyon, 2019).

One data set has as its system Saccharomyces cerevisia. The following applies: ref Mohn, 1973; Bianchi et al., 1994; cited from earlier work.
Data set [1] deals with human peripheral lymphocytes. The note with it: compared to the control group; ref Gomez-Arroyo et al. (1987); cited from earlier work.
The subject of a further data set is Escherichia coli. The following applies: ref Mohn, 1973; Bianchi et al., 1994; cited from earlier work.
A further data set deals with human lymphocytes. The following applies: 100 and 200 μg/mL; ref Ündeğer and Başaran (2005); cited from earlier work.
Another data set has as its system Salmonella typhimurium. The following applies: ref Mohn, 1973, Bianchi et al., 1994, cited from earlier work.
Data set [2] has as its system human peripheral lymphocytes. Description: In vitro micronucleus. The data set is classed as cell-based. The following applies: 72 h incubation. Put shortly:
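Whole blood from 3 healthy non-smoking donors (25–30 y) was treated with test compound at 0.5, 1.0 or 2.0 μg/mL in 2% DMSO for 72 h. Controls were distilled water, 2% DMSO and 10 mM EMS. Cytochalasin-B was added at 48 h and smears were Giemsa-stained. NDI was scored from 1000 cells and MN from 1000 binucleated cells per repeat, 3 donors, ANOVA.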

Setting [3] is: 10mM, 3000 binucleated cells counted.

Where two headings read alike, the source gives them in different places.

With `CNC(=O)CSP(=S)(OC)OC` [DIM], the mutagenicity result with Saccharomyces cerevisia is “mutagenic”; in the data set on Escherichia coli it was “mutagenic”; in the data set with Salmonella typhimurium (strain TA 100), “mutagenic”; in the data set with Salmonella typhimurium (strains TA 1535, TA 1537, TA 1538, TA 98 and TA 102), “non-mutagenic”. For the same compound, the sister chromatid exchanges entry in data set [1] is “increased sister chromatid exchanges”. Further, the DNA damage entry in the data set with human lymphocytes is on record as “significantly increased DNA damage”. For the same compound, the “MN within binucleat (1)” value in data set [2] (0.5 μg/mL, 3000 binucleated cells counted) is 27; in data set [2] (1.0 μg/mL, 3000 binucleated cells counted) it was 29; in data set [2] (2.0 μg/mL, 3000 binucleated cells counted), 63. Besides, the “%MN±S.E.” value in data set [2] (0.5 μg/mL, compared with DMSO) stood at 0.90 ± 0.72%; in data set [2] (1.0 μg/mL, compared with DMSO), 0.97 ± 0.63%; in data set [2] (2.0 μg/mL, compared with DMSO), 2.10 ± 0.13%. Further, the “NDI±S.E.” value was found to be 1.54 ± 0.20 in data set [2] (0.5 μg/mL, compared with DMSO) and 1.54 ± 0.23 in data set [2] (1.0 μg/mL, compared with DMSO).
As for `CCOS(C)(=O)=O` [EMS, ethyl methanesulfonate, reference compound], in data set [2] (setting [3]), the “MN within binucleat (1)” value is on record as 107, the “MN within binucleat (2)” value was 16 and the “MN within binucleat (3)” value came to 10. Besides, in data set [2] (10mM, compared with distilled water), the “%MN±S.E.” value turned out to be 5.63 ± 1.60%.
For the compound `COP(=S)(OC)Oc1ccc([N+](=O)[O-])cc1` [methyl parathion], the sister chromatid exchanges result in data set [1] was “increased sister chromatid exchanges”. In addition, the DNA damage entry in the data set on human lymphocytes is listed as “significantly increased DNA damage”.
